Test results from ChEMBL document CHEMBL1121486, “Synthesis of nitrosourea derivatives of pyridine and piperidine as potential anticancer agents” (1980).
Values joined by “and” are separate entries in the source; they are usually repeats but may differ in a detail not shown here. Equal values may be shown once.

What was measured:
Mus musculus [1] = experiment: Compound tested for the effect on total white blood cell count and reported as percentage change from control on day 3 at 22.63 mg/kg (ip); type: functional
How it was run: (§1)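 Total white blood cell count in mice. Treatment was intraperitoneal at the listed mg/kg doses, 10 mice per group. Counts were taken on days 3, 5 and 7 and expressed as % change from control, with the control being each group's predose value. Significance was taken at p ≤ 0.05.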

Mus musculus [2] = experiment: Compound tested for the effect on total white blood cell count and reported as percentage change from control on day 5 at 90.5 mg/kg (ip); type: functional; how it was run: as §1
Mus musculus [3] = experiment: Compound tested for the effect on total white blood cell count and reported as percentage change from control on day 3 at 90.5 mg/kg (ip); type: functional; how it was run: as §1
[4] = test system: Lewis lung carcinoma cell line; experiment: Effect of compound on Lewis Lung carcinoma after single ip injection on day 1 recorded as animal weight difference of the treated and the control (T-C) at OD of 64-2 mg/kg; type: functional, Mus musculus
Mus musculus [5] = experiment: Compound tested for the effect on total white blood cell count and reported as percentage change from control on day 5 at 40.25 mg/kg (ip); type: functional; how it was run: as §1
[6] = test system: Lewis lung carcinoma cell line; experiment: Effect of compound on Lewis Lung carcinoma after single dose injected intraperitoneally on day 1 recorded as percentage of cured animals at OD of 64 mg/kg; details: Mus musculus, route intraperitoneal
[7] = test system: Lewis lung carcinoma cell line; experiment: Effect of compound on Lewis Lung carcinoma after single dose injected intraperitoneally on day 1 recorded as animal weight difference of the treated and the control (T-C) at OD of 64 mg/kg; type: functional, Mus musculus; details: route intraperitoneal
Mus musculus [8] = experiment: Compound tested for the effect on total white blood cell count and reported as percentage change from control on day 3 at 11.31 mg/kg (ip); type: functional; how it was run: as §1
Mus musculus [9] = experiment: Compound tested for the effect on total white blood cell count and reported as percentage change from control on day 5 at 22.63 mg/kg (ip); type: functional; how it was run: as §1
Mus musculus [10] = experiment: Compound tested for the effect on total white blood cell count and reported as percentage change from control on day 3 at 40.25 mg/kg (ip); type: functional; how it was run: as §1
Mus musculus [11] = experiment: Compound tested for the effect on total white blood cell count and reported as percentage change from control on day 7 at 40.25 mg/kg (ip); type: functional; how it was run: as §1
3EM 37 [12] = experiment: Effect of compound on 3EM 37 mouse ependymoblastoma after single ip injection on day 1 recorded as animal weight difference of the treated and the control (T-C) at OD of 100 mg/kg; type: functional; details: route intraperitoneal
3EM 37 [13] = experiment: Compound tested for activity against 3EM 37 mouse ependymoblastoma after single ip injection on day 1 at optimal dose of 128 mg/kg (Dose range 256-16); type: functional; details: route intraperitoneal
3EM 37 [14] = experiment: Compound tested for toxicity against 3EM 37 mouse ependymoblastoma after single ip injection on day 1 at optimal dose (OD) of 100 mg/kg on the 5th day after the injection of the compound; (10/10); details: route intraperitoneal
3EM 37 [15] = experiment: Effect of compound on 3EM 37 mouse ependymoblastoma after single ip injection on day 1 recorded as percentage of cured animals at OD of 100 mg/kg; type: functional; details: route intraperitoneal

## O=NN(CCCl)C(=O)NCCCl [CARMUSTINE]
Mus musculus [1]
  Change: -33%
Mus musculus [2]
  Change: -48%
Mus musculus [3]
  Change: -68%
[4]
  Optimal dose: 32 mg/kg
Mus musculus [5]
  Change: -22%
[6]
  T/C: >353%
[7]
  T-C: -3.5 g
Mus musculus [8]
  Change: -47%
Mus musculus [9]
  Change: -28% and -42%
Mus musculus [10]
  Change: -46%
Mus musculus [11]
  Change: -41%

## CC1CCC(NC(=O)N(CCCl)N=O)CC1 (stereo not given) [SEMUSTINE]
3EM 37 [12]
  T-C: 1 g
3EM 37 [13]
  Optimal dose: 128 mg/kg
3EM 37 [14]
  Survival: 9
3EM 37 [15]
  T/C: 204%
